SENP8 block-1 = inhibitors of human SENP8 protease; inhibition, % at 10 µM; 1.2% of 330,000 active; AID 2540; purified SENP8, Z-RLRGG-aminoluciferin cleavage, luminescence; in the data active means inhibition above about 50%
Target sequence (Q96LD8 whole entry, looked up): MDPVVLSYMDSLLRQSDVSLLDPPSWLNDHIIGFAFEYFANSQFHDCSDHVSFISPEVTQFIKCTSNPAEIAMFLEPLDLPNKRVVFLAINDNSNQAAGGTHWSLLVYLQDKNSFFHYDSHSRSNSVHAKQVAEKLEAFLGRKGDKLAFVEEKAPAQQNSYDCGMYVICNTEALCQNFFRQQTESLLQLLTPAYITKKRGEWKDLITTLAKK
SENP7 inh = SENP7 protease inhibition. recombinant SENP7, Z-RLRGG-aminoluciferin luminescence, 40 min. inhibition, % at 5 µM. 1.5% of 330,000 active. AID 434973;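 active means inhibition above about 50% at the single test dose, limit read from the data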;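 further: plate controls were DMSO with enzyme for no effect and no enzyme buffer wells for full effect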
UBC13 inh = blocks human UBC13 polyubiquitin chain formation; TR-FRET; AID 485273; inhibition, % at 20 µM; 0.47% of 330,000 active; in the data active means inhibition above about 45%, passing the limit was not always enough
Apaf1 inhib = blocks human Apaf-1 apoptosome activity. O14727. reconstituted apoptosome caspase-3 activity, DEVD-Rh110 fluorescence. inhibition, % at 20 µM. 0.71% of 330,000 active. AID 489030; active means inhibition of at least 40% at 20 µM;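 further: plate controls were DMSO wells for no effect and DEVD-CHO caspase inhibitor wells for full effect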
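Assay system – apoptosome proteins · Medium – Hepes buffer, pH 7.5 · Also added – cytochrome c with DEVD-Rh110 · Timing – 30 min compound preincubation, 50 min activation, room temperature · Detection – Rh110 fluorescence, excitation 480 nm, emission 540 nm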
SENP8 block-2 = inhibitors of human SENP8 protease | Q96LD8 | recombinant SENP8, Nedd8 substrate fluorescence | inhibition, % at 20 µM | 0.64% of 360,000 active | AID 602440; in the data active means inhibition mostly above about 40%, no sharp cut-off; inactive means mostly below about 27%
SENP6 block = inhibitors of human SENP6 protease; Q9GZR1; Recombinant SENP6 catalytic domain, aminoluciferin luminescence; inhibition, % at 10 µM; 1.8% of 330,000 active; AID 2599;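 active means inhibition above about 50% at the single tested dose, limit read from the data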;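 further: plate controls were DMSO wells with enzyme for no effect and DMSO wells lacking enzyme for full effect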
Target sequence (Q9GZR1 628-1112 limits assumed): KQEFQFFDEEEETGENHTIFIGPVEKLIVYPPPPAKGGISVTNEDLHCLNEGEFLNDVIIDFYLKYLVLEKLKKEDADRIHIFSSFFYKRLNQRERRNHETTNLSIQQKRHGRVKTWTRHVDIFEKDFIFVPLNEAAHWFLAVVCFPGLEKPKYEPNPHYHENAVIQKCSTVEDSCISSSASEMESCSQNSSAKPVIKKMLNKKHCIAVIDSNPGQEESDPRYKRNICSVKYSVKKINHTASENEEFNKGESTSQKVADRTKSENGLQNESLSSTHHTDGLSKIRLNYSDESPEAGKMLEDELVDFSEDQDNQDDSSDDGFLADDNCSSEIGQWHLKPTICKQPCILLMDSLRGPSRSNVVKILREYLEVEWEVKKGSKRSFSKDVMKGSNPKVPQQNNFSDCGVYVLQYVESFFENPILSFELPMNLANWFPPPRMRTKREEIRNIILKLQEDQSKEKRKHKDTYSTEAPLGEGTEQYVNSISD
An asterisk follows results filed as active; i = inactive; u = inconclusive; x = no result given. Sampled rows, rich in hits. Any-hit rate of the full collection: about 3%.

SMILES	SENP8 block-1	SENP7 inh	UBC13 inh	Apaf1 inhib	SENP8 block-2	SENP6 block
CCOc1ccc(NC(=O)CN(C)C(=O)c2ccccc2OCc2cccc(C)c2)cc1OCC	4.2	-1.2	15.0	46.1*	4.1	-9.4
O=C(O)c1cc(O)c2c(c1)[C@@H]([C@H]1c3cc(C(=O)O)cc(O)c3C(=O)c3c(O[C@@H]4O[C@H](CO)[C@@H](O)[C@H](O)[C@H]4O)cccc31)c1cccc(O[C@@H]3O[C@H](CO)[C@@H](O)[C@H](O)[C@H]3O)c1C2=O	46.0	-75.8	u	98.7*	x	-80.8
C#CCOCCOCCOCCNc1nc(N2CCN(C(=O)[C@H]([C@@H](C)CC)n3cc([C@@H](N)CO)nn3)CC2)nc(N2CCN(C(=O)[C@H](Cc3ccc(O)cc3)n3cc([C@@H](N)C(C)CC)nn3)CC2)n1 (stereo not given in full)	-11.6	0.0	5.4	-2.1	13.8	-12.7
Oc1ccc(/C=N/NC(=S)Nc2cccnc2)c(O)c1O	x	x	x	x	56.4*	x
c1ccc(-c2cc3ccccc3[nH]2)cc1	30.3	21.5	-1.6	4.4	-388.5	38.6
COC(=O)c1cc(/C=C/c2ccccc2)on1	-10.5	-0.6	-6.8	5.0	-23.8	27.2
Nc1c(N(CCCO)C(=O)CCCN2C(=O)c3cccc4cccc(c34)C2=O)c(=O)[nH]c(=O)n1Cc1ccccc1	x	x	x	x	-145.0	x
NC1=NC[C@H](Cc2ccc(O)cc2)N1CCCCC1CCCCC1	2.0	2.5	73.2*	52.7*	12.1	-10.8
c1ccc(CCc2nc(-c3ccccc3)no2)cc1	-9.8	2.1	3.3	0.1	22.7	-6.1
CC(=O)Nc1ccc(CN2C(=O)C(C)(C)ON=C2c2ccc(C(F)(F)F)cc2)cc1	x	x	x	x	-1.2	x
C=CCOC(=O)Nc1nc(CCNC(=O)OC(C)(C)C)c(C(=O)O)s1	x	x	x	x	9.4	x
Cc1cc(/C=N/NC(=O)c2cccc([N+](=O)[O-])c2)c(C)n1-c1ccc(Cl)cc1Cl	-2.4	3.7	-6.7	10.3	51.5*	-0.2
COc1cccc(CNc2ncc(Br)cc2Br)c1O	-6.3	-8.5	0.2	6.8	40.1*	-14.2
C/C(=N\Nc1nc2ccccc2[nH]1)c1ccccn1	32.2	-0.8	-22.4	13.9	-3.7	59.4*
COc1cccc2c1C(=O)c1c(O)c3c(c(O)c1C2=O)CC(O)(C(C)=O)CC3OC1CC(O)C(O)C(C)O1 (stereo not given)	x	x	x	x	50.4*	x
Nc1nn2c(-c3ccccc3)cc(=O)[nH]c2c1N=Nc1ccc(O)cc1	-1.5	6.6	-100.3	40.6*	63.0*	11.9
COc1cccc(C(O)c2nc(-c3cccc(C(F)(F)F)c3)cs2)c1 (stereo not given)	x	x	x	x	1.5	x
C=C1C(=O)C23CCC4C(C)(C(=O)OC)CCCC4(C)C2CCC1(O)C3 (stereo not given)	x	x	x	x	4.7	x
O=[N+]([O-])c1cnc2nc(-c3ccncc3)nn2c1O	92.8*	96.5*	-19.8	14.4	10.2	98.9*
C#CCOCCOCCOCCNc1nc(N2CCN(C(=O)Cn3cc(CCCN=C(N)N)nn3)CC2)nc(N2CCN(C(=O)[C@H](CCCCN)n3cc(CCCC)nn3)CC2)n1	-2.2	-0.6	33.3	31.9	25.1	0.1
CCN(CC)CCNC(=O)c1ccc(NC(=O)c2ccc(-n3cncn3)c([N+](=O)[O-])c2)cc1	x	x	x	x	14.4	x
O=C(Nc1ccccc1)Nc1ccc(-n2ccc(C(F)(F)F)n2)cc1	56.7*	57.5*	7.6	-7.9	7.6	70.8*
O=C(Cc1ccc(OCc2ccccc2)cc1)NCc1ccc2c(c1)OCO2	x	x	x	x	7.1	x
NC(CCc1ccccc1)c1csc(Nc2cnccn2)n1 (stereo not given)	x	x	x	x	-33.5	x
COC(=O)c1sccc1NC(=O)Nc1ccccc1F	88.4*	97.5*	-1.2	6.4	7.4	69.6*
SMILES	SENP8 block-1	SENP7 inh	UBC13 inh	Apaf1 inhib	SENP8 block-2	SENP6 block
COc1cc([N+](=O)[O-])cc(/C=N/NC(=O)C(C)Nc2cccc(C)c2)c1O (stereo not given)	1.8	8.3	-41.1	11.5	22.4	13.1
O=c1[nH]c(CCl)nc2cc(-c3ccc(F)cc3)sc12	78.9*	47.4	-0.3	15.7	-1.9	88.6*
Oc1ccc(N=Nc2cccc(C(F)(F)F)c2)cc1C=Nc1ccc(N2CCOCC2)cc1	43.0	11.3	-39.2	1.6	35.6*	65.9*
COC(=O)C1=CN(c2cccc(OCc3ccccc3)c2)C(N)=C(C#N)C1c1cccc(OC)c1OC (stereo not given)	x	x	x	x	-91.4	x
CN(C)C(=S)Nc1ccc2c(c1)OCO2	8.3	6.6	-3.0	8.6	10.7	11.6
O=C1CSC(=S)N1/N=C/c1ccc(O)c(O)c1O	7.8	7.9	35.3	25.5	53.0*	-1.7
CCOC(=O)C1=CCN(S(=O)(=O)c2ccccc2Br)C1c1ccc(F)cc1 (stereo not given)	x	x	x	x	16.5	x
COc1ccc(-c2csc(NC(=O)c3cccc(N4C(=O)CCC4=O)c3)n2)cc1OC	5.8	-1.1	21.4	-7.1	-49.3	1.0
CCOc1ccc(NC(=O)Nc2ccccc2SC)cc1	95.3*	98.7*	15.8	0.0	2.1	98.0*
Cc1csc(NC(=O)/C=C/c2ccc3c(c2)OCO3)n1	38.0	61.3*	2.4	6.0	-64.1	77.0*
C=CCc1cccc2cc(C(=O)Nc3cccc(C(=O)O)c3)c(=O)oc12	21.2	24.8	u	-4.8	x	54.6*
COc1ccc(C2=NN(S(C)(=O)=O)C(c3cccs3)C2)cc1 (stereo not given)	30.2	45.6	20.0	-0.5	11.4	-9.6
O=S(=O)(Nc1ncccn1)c1ccc(NC(=S)Nc2ccc(Cl)cc2)cc1	-1.6	-0.1	-1.1	-16.1	39.2	70.1*
C#CCOCCOCCOCCNc1nc(N2CCN(C(=O)C([C@@H](C)O)n3cc([C@@H](N)CCCCN)nn3)CC2)nc(N2CCN(C(=O)[C@H](CCCCN)n3cc([C@@H](N)[C@H](C)CC)nn3)CC2)n1 (stereo not given in full)	7.5	7.3	104.3*	30.0	7.7	14.6
Cc1cccc(N/N=C/c2ccc(O)c(O)c2O)c1	27.8	8.1	19.6	8.0	67.0*	10.5
CC1=NN(c2ccccc2)C(=O)C1N=Nc1ccc(N)cc1 (stereo not given)	11.1	10.8	-421.6	23.2	60.9*	6.2
COc1cc(NS(=O)(=O)c2ccc(-n3cccn3)cc2)cc(OC)c1	x	x	x	x	-8.0	x
COc1ccc2c3c(cccc13)N(C)N=C2C	29.0	7.0	-51.5	72.8*	-228.4	11.9
CCOC(=O)c1cnc2c(-c3cccc(Br)c3)cnn2c1C	1.4	55.3*	13.2	8.3	14.1	15.0
COc1ccc(-n2nc(C(=O)NCc3ccco3)c3c4ccccc4n(C)c3c2=O)cc1	1.5	3.8	39.2	-1.2	-263.6	-0.6
O=C(Nc1ccc2c(c1)OCO2)[C@@H]1[C@@H]2C(=O)N(C3CCCCC3)C(=O)[C@@H]2C2c3ccccc3C=CN21 (stereo not given in full)	5.0	2.1	-4.7	42.5*	x	20.7
COc1ccc(C2=Nc3ccccc3N(C(=O)c3ccc4ncccc4c3)C2C(=O)NC(C)(C)C)cc1 (stereo not given)	x	x	x	x	-422.0	x
CCCc1ccc(S(=O)(=O)N2CCN(C(=O)CN3C(=O)NC(C)(C4CC4)C3=O)CC2)cc1 (stereo not given)	x	x	x	x	15.3	x
c1ccc(COc2cccc(-c3cc4nc(NCc5cccs5)ccn4n3)c2)cc1	x	x	x	x	i	x
CC(=O)Nc1ccc(C=NNc2ccc(S(=O)(=O)Nc3ccccc3C(=O)O)cc2[N+](=O)[O-])cc1	6.1	-0.4	-56.2	-0.7	34.6	6.9
CCN(CC)c1ccc2nc3ccc(N)cc3[n+](-c3ccccc3)c2c1	35.7	17.4	i	21.6	39.3*	31.7
CC(=O)N(/N=C1/C(=O)Nc2ccccc21)c1ccccc1	-0.9	-6.5	-17.9	10.4	20.0	-22.6

High-throughput results: PubChem, Sanford-Burnham Center for Chemical Genomics
